Results as given in ChEMBL document CHEMBL5046221, “Identification of Pyrimidine-Based Lead Compounds for Understudied Kinases Implicated in Driving Neurodegeneration” (J Med Chem, 2022).

How the values were obtained:
[1] = molecular target: High affinity nerve growth factor receptor (Homo sapiens, UniProt P04629); assay: Inhibition of human TrkA (440 to end residues) using KKKSPGEYVNIEFG as substrate measured after 40 mins in presence of [gamma33P]ATP by scintillation counting method
Summary of the method: (§1)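 Eurofins radiometric kinase assay run at ATP equal to Km for each kinase. 9-point dose–response in duplicate gives the IC50.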

[2] = molecular target: T1, NUAK family SNF1-like kinase 1 (Homo sapiens, UniProt O60285); assay: Inhibition of recombinant human ARK5 (2 to end residues) using KKKVSRSGLYRSPSMPENLNRPR as substrate incubated for 40 mins in presence of [gamma-33ATP] by scintillation counting based radiometry assay
T1 sequence (O60285 whole entry): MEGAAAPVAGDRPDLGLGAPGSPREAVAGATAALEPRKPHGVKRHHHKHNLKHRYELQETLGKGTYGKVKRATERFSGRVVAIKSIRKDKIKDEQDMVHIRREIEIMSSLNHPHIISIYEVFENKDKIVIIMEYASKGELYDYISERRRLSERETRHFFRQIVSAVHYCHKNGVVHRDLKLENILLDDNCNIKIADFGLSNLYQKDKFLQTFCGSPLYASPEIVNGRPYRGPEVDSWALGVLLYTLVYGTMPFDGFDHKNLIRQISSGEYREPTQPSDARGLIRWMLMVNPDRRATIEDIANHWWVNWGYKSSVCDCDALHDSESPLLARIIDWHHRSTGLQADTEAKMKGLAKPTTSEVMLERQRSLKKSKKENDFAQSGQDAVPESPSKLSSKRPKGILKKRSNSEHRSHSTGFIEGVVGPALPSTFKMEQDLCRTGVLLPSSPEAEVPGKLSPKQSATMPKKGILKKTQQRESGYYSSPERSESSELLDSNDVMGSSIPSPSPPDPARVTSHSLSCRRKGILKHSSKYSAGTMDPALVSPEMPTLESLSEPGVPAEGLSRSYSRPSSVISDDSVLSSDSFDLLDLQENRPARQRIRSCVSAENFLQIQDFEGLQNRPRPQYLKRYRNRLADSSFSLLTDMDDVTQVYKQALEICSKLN
Summary of the method: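 Eurofins radiometric enzymatic assay with ATP at Km for each kinase. IC50 was derived from a 9-point dose–response curve run in duplicate.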

[3] = molecular target: Aurora kinase B (Homo sapiens) (UniProt Q96GD4); assay: Inhibition of full length recombinant human AURKB using AKRRRLSSLRA as substrate at 1 uM incubated for 40 mins in presence of [gamma-33P-ATP] by radiometric scintillation assay relative to control
Summary of the method: (§2)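 Eurofins radiometric kinase assay with ATP at Km for each kinase. Compound was tested at a single 1 μM concentration in duplicate, and the result is reported as percent of control.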

[4] = molecular target: Tyrosine-protein kinase JAK2 (Homo sapiens) (UniProt O60674); assay: Inhibition of recombinant human JAK2 (808 to end residues) using KTFCGTPEYLAPEVRREPRILSEEEQEMFRDFDYIADWC as substrate at 1 uM incubated for 40 mins in presence of [gamma-33P-ATP] by radiometric scintillation assay relative to control; summary of the method: as §2
[5] = Inhibition of human TTBK1 (1 to 479 residues) using Casein as substrate measured after 40 mins in presence of [gamma33P]ATP by scintillation counting method; summary of the method: as §1
[6] = Effective permeability in PBS at 7.4 incubated for 5 hrs by PAMPA analysis; assay type: ADME; conditions: pH 7.4, 5 h
Summary of the method: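 PAMPA: DMSO stocks were diluted in PBS pH 7.4 and placed in the donor compartment, with PBS pH 7.4 in the acceptor, for 5 h. Both compartments were quantified by CLND against a calibration curve, with background nitrogen correction. Effective permeability was calculated from donor and acceptor concentrations using measured rather than assumed solubility.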

[7] = molecular target: MAP/microtubule affinity-regulating kinase 3 (Homo sapiens, UniProt P27448); assay: Displacement of tracer K9 from NLuc fused MARK3 (unknown origin) expressed in HEK293 cells by NanoBRET assay; assay type: cell-based
[8] = molecular target: T2, Serine/threonine-protein kinase 17A (Homo sapiens, UniProt Q9UEE5); assay: Displacement of tracer K9 from NLuc fused DRAK1 (unknown origin) expressed in HEK293 cells by NanoBRET assay; assay type: cell-based
T2 sequence (Q9UEE5 whole entry): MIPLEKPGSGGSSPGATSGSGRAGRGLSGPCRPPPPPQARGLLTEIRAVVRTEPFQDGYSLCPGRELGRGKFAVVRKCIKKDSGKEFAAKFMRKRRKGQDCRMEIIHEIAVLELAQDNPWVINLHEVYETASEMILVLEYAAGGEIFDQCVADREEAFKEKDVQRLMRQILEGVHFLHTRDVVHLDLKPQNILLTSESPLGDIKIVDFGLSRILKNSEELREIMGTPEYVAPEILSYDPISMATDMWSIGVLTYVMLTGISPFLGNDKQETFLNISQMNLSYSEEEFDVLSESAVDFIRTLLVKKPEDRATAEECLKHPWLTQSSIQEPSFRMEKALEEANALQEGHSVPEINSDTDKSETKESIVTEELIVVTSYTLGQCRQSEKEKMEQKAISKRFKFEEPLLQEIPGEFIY

[9] = molecular target: T3, Serine/threonine-protein kinase TBK1 (Homo sapiens, UniProt Q9UHD2); assay: Displacement of tracer K5 from NLuc fused TBK1 (unknown origin) expressed in HEK293 cells by NanoBRET assay; assay type: cell-based
T3 sequence (Q9UHD2 whole entry): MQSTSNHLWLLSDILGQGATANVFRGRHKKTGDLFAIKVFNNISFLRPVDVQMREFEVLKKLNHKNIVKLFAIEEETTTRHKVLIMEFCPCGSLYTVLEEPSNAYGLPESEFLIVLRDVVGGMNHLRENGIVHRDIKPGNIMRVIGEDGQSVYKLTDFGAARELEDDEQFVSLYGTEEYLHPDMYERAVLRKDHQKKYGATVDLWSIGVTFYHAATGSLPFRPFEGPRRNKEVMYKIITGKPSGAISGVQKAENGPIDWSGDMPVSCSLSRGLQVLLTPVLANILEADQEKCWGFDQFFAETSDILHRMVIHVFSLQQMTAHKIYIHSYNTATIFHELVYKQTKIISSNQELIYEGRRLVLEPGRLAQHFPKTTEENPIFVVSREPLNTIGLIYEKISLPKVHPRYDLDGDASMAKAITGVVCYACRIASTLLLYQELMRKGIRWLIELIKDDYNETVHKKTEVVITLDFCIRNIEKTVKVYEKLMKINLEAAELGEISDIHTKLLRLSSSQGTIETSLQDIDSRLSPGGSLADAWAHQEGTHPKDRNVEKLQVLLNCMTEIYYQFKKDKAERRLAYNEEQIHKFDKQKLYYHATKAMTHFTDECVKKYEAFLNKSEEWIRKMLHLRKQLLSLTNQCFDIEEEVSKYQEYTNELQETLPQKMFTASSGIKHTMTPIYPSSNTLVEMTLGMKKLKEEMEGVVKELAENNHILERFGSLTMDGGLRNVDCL
Summary of the method: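 HEK293 cells grown in DMEM with 10% FBS at 37 °C, 5% CO2. NanoBRET assay run in dose–response per manufacturer's protocol with tracer K-5 at 0.5 μM. SEM calculated for assays run more than once.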

Chain of Tyrosine-protein kinase JAK2 (Homo sapiens) (O60674 whole entry, the tested form may be a part): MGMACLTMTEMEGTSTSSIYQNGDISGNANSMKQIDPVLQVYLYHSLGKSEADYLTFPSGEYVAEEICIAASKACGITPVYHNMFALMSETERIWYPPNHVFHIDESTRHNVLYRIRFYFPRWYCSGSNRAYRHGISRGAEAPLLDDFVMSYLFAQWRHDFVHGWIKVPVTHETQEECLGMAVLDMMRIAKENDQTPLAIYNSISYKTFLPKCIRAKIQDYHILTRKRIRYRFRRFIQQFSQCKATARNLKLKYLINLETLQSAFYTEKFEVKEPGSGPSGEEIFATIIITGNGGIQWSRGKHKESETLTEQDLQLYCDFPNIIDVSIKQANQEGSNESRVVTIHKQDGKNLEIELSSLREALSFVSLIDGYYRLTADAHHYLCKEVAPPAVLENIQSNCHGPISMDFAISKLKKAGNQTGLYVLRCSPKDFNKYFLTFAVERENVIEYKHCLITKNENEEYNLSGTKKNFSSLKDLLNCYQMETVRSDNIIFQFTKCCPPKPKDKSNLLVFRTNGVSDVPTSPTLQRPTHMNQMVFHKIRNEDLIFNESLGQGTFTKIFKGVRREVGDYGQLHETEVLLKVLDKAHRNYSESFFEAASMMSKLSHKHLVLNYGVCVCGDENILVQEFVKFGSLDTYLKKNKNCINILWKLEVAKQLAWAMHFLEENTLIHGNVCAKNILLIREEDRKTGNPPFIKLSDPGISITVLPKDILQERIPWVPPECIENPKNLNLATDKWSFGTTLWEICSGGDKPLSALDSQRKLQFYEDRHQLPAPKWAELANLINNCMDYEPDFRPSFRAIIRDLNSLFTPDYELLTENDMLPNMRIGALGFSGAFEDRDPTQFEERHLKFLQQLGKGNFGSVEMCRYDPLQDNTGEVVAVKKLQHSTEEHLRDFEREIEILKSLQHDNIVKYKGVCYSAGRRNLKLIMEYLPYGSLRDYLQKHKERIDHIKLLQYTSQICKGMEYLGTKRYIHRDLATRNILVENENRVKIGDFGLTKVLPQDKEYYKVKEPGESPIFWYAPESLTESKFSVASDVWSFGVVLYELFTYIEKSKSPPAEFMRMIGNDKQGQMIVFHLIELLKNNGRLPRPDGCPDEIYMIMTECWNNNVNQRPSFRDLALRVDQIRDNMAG
Chain of High affinity nerve growth factor receptor (P04629 whole entry): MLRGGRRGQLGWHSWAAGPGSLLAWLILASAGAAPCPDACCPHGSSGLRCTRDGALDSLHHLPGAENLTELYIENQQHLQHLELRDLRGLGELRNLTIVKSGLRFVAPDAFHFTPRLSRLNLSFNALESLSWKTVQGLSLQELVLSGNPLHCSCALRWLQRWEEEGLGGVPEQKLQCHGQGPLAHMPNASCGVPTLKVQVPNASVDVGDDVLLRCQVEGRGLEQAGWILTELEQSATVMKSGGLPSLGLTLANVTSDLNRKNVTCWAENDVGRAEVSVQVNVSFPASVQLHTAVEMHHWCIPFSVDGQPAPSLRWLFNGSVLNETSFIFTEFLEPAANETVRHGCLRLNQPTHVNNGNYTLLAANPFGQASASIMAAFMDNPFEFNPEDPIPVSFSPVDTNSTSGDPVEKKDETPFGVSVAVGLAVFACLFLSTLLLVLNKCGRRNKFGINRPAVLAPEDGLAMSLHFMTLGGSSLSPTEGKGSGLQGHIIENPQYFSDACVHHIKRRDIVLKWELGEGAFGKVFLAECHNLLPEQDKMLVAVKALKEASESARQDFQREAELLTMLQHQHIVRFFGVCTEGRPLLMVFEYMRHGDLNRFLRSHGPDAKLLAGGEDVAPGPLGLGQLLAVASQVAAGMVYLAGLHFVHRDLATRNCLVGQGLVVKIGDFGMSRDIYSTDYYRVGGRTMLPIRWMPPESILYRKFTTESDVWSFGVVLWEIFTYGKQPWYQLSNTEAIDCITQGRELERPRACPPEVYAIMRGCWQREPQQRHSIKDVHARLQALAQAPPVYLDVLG
Chain of MAP/microtubule affinity-regulating kinase 3 (P27448 whole entry, the tested form may be a part): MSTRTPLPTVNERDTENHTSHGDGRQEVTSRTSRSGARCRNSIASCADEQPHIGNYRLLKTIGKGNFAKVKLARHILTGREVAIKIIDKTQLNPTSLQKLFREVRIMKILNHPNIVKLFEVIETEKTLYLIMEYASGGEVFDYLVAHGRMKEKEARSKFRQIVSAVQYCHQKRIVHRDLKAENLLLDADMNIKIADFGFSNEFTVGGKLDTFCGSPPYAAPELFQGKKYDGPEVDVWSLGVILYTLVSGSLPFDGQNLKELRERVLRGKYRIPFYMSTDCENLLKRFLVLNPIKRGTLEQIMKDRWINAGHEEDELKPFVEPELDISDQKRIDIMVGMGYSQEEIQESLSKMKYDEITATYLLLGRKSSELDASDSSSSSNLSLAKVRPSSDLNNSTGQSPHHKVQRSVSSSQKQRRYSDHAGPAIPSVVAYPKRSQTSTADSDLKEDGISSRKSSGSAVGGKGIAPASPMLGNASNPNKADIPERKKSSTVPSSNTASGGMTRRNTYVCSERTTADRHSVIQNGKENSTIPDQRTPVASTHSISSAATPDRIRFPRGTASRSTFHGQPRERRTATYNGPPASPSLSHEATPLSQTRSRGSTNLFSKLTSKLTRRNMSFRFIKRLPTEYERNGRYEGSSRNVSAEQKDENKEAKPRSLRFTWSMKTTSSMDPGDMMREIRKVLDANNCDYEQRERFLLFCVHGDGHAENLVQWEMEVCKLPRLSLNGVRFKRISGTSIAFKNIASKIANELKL
Chain of Aurora kinase B (Homo sapiens) (Q96GD4 whole entry): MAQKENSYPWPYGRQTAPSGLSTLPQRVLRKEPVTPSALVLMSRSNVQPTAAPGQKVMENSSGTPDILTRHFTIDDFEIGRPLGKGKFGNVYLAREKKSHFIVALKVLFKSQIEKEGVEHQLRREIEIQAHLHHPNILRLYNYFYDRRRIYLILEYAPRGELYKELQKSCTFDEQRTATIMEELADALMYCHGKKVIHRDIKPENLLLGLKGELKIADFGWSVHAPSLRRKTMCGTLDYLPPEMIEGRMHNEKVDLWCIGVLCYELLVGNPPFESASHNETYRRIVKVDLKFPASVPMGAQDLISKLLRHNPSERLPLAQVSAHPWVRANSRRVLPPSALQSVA

SMILES: NS(=O)(=O)c1ccc(CNc2nc(Nc3cccc(NC(=O)N4CCCC4)c3)ncc2Br)cc1
- IC50 [1]: 283 nM
- IC50 [2]: 317 nM
- % control [3]: 6%
- % control [4]: 12%
- IC50 [5]: 192 nM
- Peff ([6]; BLD = below limit of detection): Bld
- IC50 [7]: > 10000 nM
- IC50 [8]: > 10000 nM
- IC50 [9]: 6170 nM

SMILES: c1cc(CN2CCOCC2)cc(Nc2nccc(NCCc3cnc[nH]3)n2)c1
- IC50 [2]: 176 nM
- % control [3]: 5%
- % control [4]: 81%
- Peff [6]: 1.66 10^-7 cm/s
- IC50 [7]: > 10000 nM
- IC50 [8]: > 10000 nM
- IC50 [9]: > 10000 nM

SMILES: NS(=O)(=O)c1ccc(CNc2nc(Nc3cccc(CN4CCOCC4)c3)ncc2Br)cc1
- IC50 [1]: 158 nM
- IC50 [2]: 171 nM
- % control [3]: 7%
- % control [4]: 3%
- IC50 [5]: 66 nM
- Peff ([6]; BLD = below limit of detection): Bld
- IC50 [7]: > 10000 nM
- IC50 [8]: > 10000 nM
- IC50 [9]: > 10000 nM

SMILES: NS(=O)(=O)c1ccc(CNc2nc(Nc3cccc(CN4CCOCC4)c3)ncc2C2CC2)cc1
- IC50 [1]: 153 nM
- % control [3]: 51%
- % control [4]: 87%
- IC50 [5]: 187 nM
- Peff [6]: 7.09 10^-7 cm/s
- IC50 [7]: > 10000 nM
- IC50 [8]: > 10000 nM
- IC50 [9]: 2050 nM
